# Measurements reported in ChEMBL document CHEMBL2417369, “Synthesis and evaluation of heteroaryl substituted diazaspirocycles as scaffolds to probe the ATP-binding site of protein kinases” (Bioorg Med Chem, 2013).
# Assays:
# [1] = target: Casein kinase I isoform delta (Homo sapiens, UniProt P48730); assay: Inhibition of CK1delta (unknown origin) by microfluidic mobility shift assay
# [2] = target: Proto-oncogene tyrosine-protein kinase Src (Homo sapiens, UniProt P12931); assay: Inhibition of SRC (unknown origin) by microfluidic mobility shift assay
# [3] = target: Tyrosine-protein kinase Lck (Homo sapiens, UniProt P06239); assay: Inhibition of LCK (unknown origin) by microfluidic mobility shift assay
# [4] = target: Tyrosine-protein kinase Lyn (Homo sapiens, UniProt P07948); assay: Inhibition of LYN (unknown origin) by microfluidic mobility shift assay
# Chain of Tyrosine-protein kinase Lyn (P07948 whole entry): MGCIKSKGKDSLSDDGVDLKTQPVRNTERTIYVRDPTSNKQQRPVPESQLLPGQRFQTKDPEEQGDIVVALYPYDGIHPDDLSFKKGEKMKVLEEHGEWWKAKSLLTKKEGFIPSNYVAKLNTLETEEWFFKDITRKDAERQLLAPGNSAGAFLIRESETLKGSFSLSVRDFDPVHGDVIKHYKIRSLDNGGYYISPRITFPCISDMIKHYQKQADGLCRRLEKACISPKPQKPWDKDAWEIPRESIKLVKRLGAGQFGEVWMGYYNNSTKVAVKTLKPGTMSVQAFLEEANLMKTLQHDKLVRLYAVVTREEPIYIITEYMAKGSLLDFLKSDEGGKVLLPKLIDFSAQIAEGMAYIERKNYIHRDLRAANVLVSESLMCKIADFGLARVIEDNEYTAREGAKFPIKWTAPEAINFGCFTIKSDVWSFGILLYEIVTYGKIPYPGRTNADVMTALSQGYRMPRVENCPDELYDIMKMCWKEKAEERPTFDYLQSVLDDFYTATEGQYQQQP
# [5] = target: Tyrosine-protein kinase Fyn (Homo sapiens, UniProt P06241); assay: Inhibition of FYN (unknown origin) by microfluidic mobility shift assay
# [6] = target: Tyrosine-protein kinase ABL1 (Homo sapiens, UniProt P00519); assay: Inhibition of ABL (unknown origin) by microfluidic mobility shift assay
# [7] = target: Glycogen synthase kinase-3 beta (Homo sapiens, UniProt P49841); assay: Inhibition of GSK3beta (unknown origin) by microfluidic mobility shift assay
# Chain of Glycogen synthase kinase-3 beta (P49841 whole entry): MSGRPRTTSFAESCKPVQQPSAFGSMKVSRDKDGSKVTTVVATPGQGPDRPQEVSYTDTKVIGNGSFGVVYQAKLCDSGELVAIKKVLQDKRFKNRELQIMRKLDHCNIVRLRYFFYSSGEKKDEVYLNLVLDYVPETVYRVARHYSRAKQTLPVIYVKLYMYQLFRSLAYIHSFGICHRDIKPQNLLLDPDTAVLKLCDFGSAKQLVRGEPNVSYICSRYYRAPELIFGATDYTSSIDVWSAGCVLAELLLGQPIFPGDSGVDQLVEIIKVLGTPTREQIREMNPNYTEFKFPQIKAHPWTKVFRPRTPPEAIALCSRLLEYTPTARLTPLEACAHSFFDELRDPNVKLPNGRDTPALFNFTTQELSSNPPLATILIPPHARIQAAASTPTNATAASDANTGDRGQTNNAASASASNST
# [8] = target: Mitogen-activated protein kinase 1 (Homo sapiens, UniProt P28482); assay: Inhibition of ERK2 (unknown origin) by microfluidic mobility shift assay
# Chain of Mitogen-activated protein kinase 1 (P28482 whole entry): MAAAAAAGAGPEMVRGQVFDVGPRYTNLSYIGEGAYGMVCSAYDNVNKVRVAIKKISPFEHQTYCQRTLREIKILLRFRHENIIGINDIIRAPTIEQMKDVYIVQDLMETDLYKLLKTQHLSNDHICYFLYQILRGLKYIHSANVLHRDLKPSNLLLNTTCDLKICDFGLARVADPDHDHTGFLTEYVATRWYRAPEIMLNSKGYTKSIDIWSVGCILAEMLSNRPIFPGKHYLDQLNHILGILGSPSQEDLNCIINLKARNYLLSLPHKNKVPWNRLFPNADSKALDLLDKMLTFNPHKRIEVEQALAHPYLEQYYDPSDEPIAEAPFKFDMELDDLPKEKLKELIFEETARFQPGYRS
# [9] = target: Mitogen-activated protein kinase 3 (Homo sapiens, UniProt P27361); assay: Inhibition of ERK1 (unknown origin) by microfluidic mobility shift assay
# [10] = target: Serine/threonine-protein kinase Chk2 (Homo sapiens, UniProt O96017); assay: Inhibition of CHK2 (unknown origin) by microfluidic mobility shift assay
# [11] = target: MAP kinase-activated protein kinase 5 (Homo sapiens, UniProt Q8IW41); assay: Inhibition of PRAK (unknown origin) by microfluidic mobility shift assay
# Chain of MAP kinase-activated protein kinase 5 (Q8IW41 whole entry): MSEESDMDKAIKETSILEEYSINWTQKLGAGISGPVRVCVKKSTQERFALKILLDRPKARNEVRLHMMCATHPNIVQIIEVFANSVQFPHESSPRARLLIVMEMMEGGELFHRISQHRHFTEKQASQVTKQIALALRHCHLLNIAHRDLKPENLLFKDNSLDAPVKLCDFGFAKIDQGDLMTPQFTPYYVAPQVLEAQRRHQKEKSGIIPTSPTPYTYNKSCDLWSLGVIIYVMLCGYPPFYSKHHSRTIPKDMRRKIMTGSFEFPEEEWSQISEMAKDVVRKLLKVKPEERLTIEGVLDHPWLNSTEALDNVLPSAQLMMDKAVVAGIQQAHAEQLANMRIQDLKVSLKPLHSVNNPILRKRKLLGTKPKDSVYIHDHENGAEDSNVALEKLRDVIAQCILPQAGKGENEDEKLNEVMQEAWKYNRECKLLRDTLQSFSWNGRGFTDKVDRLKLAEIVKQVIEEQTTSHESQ
# [12] = target: Serine/threonine-protein kinase D2 (Homo sapiens, UniProt Q9BZL6); assay: Inhibition of PKD2 (unknown origin) by microfluidic mobility shift assay
# [13] = Inhibition of MAPK (unknown origin) by microfluidic mobility shift assay; design: species or system Homo sapiens
# [14] = target: Ribosomal protein S6 kinase alpha-1 (Homo sapiens, UniProt Q15418); assay: Inhibition of RSK1 (unknown origin) by microfluidic mobility shift assay
# [15] = target: Ribosomal protein S6 kinase alpha-5 (Homo sapiens, UniProt O75582); assay: Inhibition of MSK1 (unknown origin) by microfluidic mobility shift assay
# [16] = target: RAC-beta serine/threonine-protein kinase (Homo sapiens, UniProt P31751); assay: Inhibition of AKT2 (unknown origin) by microfluidic mobility shift assay
# [17] = target: RAC-alpha serine/threonine-protein kinase (Homo sapiens, UniProt P31749); assay: Inhibition of AKT1 (unknown origin) by microfluidic mobility shift assay
# [18] = target: Hepatocyte growth factor receptor (Homo sapiens, UniProt P08581); assay: Inhibition of MET (unknown origin) by microfluidic mobility shift assay
# [19] = target: Protein kinase C zeta type (Homo sapiens, UniProt Q05513); assay: Inhibition of PKCzeta (unknown origin) by microfluidic mobility shift assay
# [20] = target: Platelet-derived growth factor receptor (Homo sapiens) (UniProt P09619+P16234); assay: Inhibition of PDGFR (unknown origin) at 30 uM by microfluidic mobility shift assay relative to control; type: protein-complex assay
# In short: (§1)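 Single-point screen at 30 µM test compound across a 24-kinase panel in a microfluidic assay format. ATP was set near each enzyme's Km,[ATP]. […] The pan-AGC inhibitor H-89 served as an internal control on every assay plate.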
# [21] = target: Epidermal growth factor receptor (Homo sapiens) (UniProt P00533); assay: Inhibition of EGFR (unknown origin) at 30 uM by microfluidic mobility shift assay relative to control; in short: as §1
# Chain of Epidermal growth factor receptor (Homo sapiens) (P00533 whole entry): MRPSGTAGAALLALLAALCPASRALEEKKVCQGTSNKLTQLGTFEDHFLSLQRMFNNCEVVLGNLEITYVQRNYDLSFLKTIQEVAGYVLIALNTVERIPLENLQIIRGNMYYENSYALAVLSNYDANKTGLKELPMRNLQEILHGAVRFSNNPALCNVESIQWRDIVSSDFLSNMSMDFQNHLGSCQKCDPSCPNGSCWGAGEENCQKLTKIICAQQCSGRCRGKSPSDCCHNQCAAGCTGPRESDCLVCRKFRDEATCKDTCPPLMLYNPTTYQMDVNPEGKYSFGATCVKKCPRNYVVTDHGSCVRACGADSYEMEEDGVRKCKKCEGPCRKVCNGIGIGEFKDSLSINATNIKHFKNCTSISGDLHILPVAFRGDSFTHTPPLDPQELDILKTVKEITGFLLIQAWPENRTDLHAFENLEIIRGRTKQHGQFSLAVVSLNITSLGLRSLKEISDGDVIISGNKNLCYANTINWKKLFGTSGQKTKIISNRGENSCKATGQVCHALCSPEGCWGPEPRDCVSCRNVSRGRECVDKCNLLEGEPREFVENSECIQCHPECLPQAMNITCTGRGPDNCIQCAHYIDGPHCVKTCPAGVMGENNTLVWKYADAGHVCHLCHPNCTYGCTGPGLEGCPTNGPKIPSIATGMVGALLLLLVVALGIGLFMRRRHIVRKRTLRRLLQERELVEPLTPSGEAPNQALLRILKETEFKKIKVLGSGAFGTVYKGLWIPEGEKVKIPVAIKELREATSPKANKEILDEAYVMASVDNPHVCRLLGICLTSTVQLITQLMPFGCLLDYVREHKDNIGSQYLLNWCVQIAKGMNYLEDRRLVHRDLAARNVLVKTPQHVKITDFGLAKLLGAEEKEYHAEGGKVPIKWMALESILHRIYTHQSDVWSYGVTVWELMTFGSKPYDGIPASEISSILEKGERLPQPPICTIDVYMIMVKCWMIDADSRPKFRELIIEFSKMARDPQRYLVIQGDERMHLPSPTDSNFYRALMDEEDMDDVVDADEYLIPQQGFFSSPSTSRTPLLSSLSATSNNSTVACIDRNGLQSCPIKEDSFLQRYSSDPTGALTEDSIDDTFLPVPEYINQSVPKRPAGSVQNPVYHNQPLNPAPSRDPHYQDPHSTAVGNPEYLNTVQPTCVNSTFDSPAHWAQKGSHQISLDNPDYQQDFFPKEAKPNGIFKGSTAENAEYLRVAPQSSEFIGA
# [22] = target: T1, Cytoplasmic tyrosine-protein kinase BMX (Homo sapiens) (UniProt P51813); assay: Inhibition of BMX (unknown origin) at 30 uM by microfluidic mobility shift assay relative to control; in short: as §1
# T1 sequence (whole entry): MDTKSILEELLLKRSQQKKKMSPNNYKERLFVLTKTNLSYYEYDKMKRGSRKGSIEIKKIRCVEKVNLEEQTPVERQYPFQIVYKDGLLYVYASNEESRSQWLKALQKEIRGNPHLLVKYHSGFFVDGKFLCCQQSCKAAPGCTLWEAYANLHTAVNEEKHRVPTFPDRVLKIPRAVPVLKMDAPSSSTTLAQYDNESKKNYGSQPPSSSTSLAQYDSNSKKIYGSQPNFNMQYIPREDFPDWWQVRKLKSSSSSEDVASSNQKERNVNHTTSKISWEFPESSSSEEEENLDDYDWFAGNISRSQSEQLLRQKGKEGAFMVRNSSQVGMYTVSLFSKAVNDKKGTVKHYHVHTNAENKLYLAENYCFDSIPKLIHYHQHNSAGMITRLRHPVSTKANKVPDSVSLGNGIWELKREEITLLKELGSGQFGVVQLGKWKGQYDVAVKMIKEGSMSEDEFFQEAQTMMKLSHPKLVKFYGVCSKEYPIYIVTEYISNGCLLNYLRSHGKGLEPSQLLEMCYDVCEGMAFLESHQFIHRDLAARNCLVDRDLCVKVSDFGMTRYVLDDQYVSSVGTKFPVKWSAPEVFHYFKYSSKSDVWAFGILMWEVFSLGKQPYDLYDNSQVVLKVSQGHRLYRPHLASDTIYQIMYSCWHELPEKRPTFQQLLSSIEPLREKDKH
# [23] = test system: Tyrosine-protein kinase ABL1 (Homo sapiens), P00519 [H396P]; assay: Inhibition of ABL H396P mutant (unknown origin) at 30 uM by microfluidic mobility shift assay relative to control; type: protein assay; in short: as §1
# [24] = target: Cyclin-dependent kinase 2 (Homo sapiens) (UniProt P24941); assay: Inhibition of CDK2 (unknown origin) at 30 uM by microfluidic mobility shift assay relative to control; in short: as §1
# [25] = target: Serine/threonine-protein kinase pim-1 (Homo sapiens) (UniProt P11309); assay: Inhibition of PIM1 (unknown origin) at 30 uM by microfluidic mobility shift assay relative to control; in short: as §1
# Chain of Serine/threonine-protein kinase pim-1 (Homo sapiens) (P11309 whole entry, looked up): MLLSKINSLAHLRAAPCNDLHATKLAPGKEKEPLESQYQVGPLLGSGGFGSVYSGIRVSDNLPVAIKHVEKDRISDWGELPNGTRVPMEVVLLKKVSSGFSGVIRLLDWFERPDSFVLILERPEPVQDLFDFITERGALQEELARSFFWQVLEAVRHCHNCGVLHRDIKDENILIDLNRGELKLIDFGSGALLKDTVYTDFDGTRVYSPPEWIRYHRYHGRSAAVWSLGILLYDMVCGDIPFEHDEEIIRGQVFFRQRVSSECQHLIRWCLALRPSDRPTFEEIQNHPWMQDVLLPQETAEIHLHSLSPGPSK
# [26] = target: Ribosomal protein S6 kinase beta-1 (Homo sapiens) (UniProt P23443); assay: Inhibition of p70S6K (unknown origin) at 30 uM by microfluidic mobility shift assay relative to control
# Chain of Ribosomal protein S6 kinase beta-1 (Homo sapiens) (P23443 whole entry, looked up): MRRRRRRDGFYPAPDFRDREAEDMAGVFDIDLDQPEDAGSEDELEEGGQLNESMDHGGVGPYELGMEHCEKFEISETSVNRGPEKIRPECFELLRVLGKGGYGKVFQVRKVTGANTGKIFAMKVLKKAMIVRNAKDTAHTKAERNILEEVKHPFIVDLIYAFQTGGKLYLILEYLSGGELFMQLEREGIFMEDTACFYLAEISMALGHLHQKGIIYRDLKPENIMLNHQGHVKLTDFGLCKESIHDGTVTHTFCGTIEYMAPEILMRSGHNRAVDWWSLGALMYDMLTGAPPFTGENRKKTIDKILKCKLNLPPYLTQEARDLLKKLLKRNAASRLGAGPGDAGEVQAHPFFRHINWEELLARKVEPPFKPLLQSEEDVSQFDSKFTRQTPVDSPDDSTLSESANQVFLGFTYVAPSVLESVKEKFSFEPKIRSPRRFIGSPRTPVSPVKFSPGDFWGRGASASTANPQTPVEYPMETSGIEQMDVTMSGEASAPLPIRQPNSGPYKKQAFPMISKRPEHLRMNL
# In short: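 Single-point screen against a 24-kinase panel in a commercial microfluidic assay format. Compounds were tested at 30 µM, with ATP at approximately the Km,[ATP] of each enzyme. H-89 was included on each assay plate as an internal control.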
# [27] = target: Protein kinase C beta type (Homo sapiens) (UniProt P05771); assay: Inhibition of PKCbeta-2 (unknown origin) at 30 uM by microfluidic mobility shift assay relative to control; in short: as §1
# Chain of Protein kinase C beta type (Homo sapiens) (P05771 2-671 limits assumed): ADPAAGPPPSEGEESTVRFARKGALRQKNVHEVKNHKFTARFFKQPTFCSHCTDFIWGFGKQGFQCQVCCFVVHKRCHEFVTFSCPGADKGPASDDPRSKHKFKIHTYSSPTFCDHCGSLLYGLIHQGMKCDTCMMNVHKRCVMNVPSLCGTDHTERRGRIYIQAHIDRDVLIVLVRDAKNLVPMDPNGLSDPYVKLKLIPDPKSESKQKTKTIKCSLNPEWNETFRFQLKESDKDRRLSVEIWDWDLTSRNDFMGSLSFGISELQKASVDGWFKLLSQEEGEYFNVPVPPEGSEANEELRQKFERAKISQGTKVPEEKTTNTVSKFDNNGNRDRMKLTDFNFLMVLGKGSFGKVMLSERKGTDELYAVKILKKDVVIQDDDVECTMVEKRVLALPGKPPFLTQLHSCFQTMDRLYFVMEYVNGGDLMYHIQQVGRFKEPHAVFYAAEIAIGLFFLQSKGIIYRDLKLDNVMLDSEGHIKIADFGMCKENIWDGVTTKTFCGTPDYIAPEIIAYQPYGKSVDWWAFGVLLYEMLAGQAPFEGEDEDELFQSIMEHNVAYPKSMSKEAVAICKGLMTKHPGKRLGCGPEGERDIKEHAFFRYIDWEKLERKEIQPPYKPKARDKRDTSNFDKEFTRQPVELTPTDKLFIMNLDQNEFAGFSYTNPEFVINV
# [28] = target: Aurora kinase B (Homo sapiens) (UniProt Q96GD4); assay: Inhibition of AURB (unknown origin) at 30 uM by microfluidic mobility shift assay relative to control; in short: as §1
# Chain of Aurora kinase B (Homo sapiens) (Q96GD4 whole entry): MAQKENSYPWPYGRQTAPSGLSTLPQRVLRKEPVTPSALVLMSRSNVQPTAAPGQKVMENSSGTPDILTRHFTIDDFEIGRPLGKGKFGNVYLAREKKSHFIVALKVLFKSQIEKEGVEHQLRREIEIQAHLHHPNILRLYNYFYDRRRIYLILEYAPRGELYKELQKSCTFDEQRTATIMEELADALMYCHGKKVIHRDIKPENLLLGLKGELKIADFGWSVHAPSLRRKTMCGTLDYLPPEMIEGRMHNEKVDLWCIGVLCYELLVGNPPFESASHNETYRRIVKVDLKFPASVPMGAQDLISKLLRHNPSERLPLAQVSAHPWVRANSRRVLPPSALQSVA
Compound,inhibition [20],inhibition [21],inhibition [22],inhibition [23],inhibition [24],inhibition [25],inhibition [26],inhibition [27],inhibition [28],IC50 [1],IC50 [2],IC50 [3],IC50 [4],IC50 [5],IC50 [6],IC50 [7],IC50 [8],IC50 [9],IC50 [11],IC50 [12],also measured
c1nc(N2CCC3(CCCCN3)CC2)c2nc[nH]c2n1,–,–,–,–,–,–,–,–,–,238 µM,150 µM,113 µM,178 µM,158 µM,126 µM,138 µM,47 µM,60 µM,226 µM,46 µM,IC50 [10]: 41 µM; IC50 [13]: 103 µM; IC50 [14]: 63 µM; IC50 [15]: 5.3 µM; IC50 [16]: 66 µM; IC50 [17]: 14 µM
c1nc(N2CCC3(CCCNC3)CC2)c2nc[nH]c2n1,–,–,–,–,–,–,–,–,–,97 µM,18 µM,20 µM,14 µM,26 µM,7 µM,55 µM,38 µM,37 µM,41 µM,1.3 µM,IC50 [18]: 183 µM; IC50 [13]: 19 µM; IC50 [19]: 74 µM; IC50 [15]: 0.7 µM; IC50 [16]: 9.5 µM; IC50 [17]: 1.6 µM
c1ccc(C2CCNC3(CCN(c4ncnc5[nH]cnc45)CC3)C2)cc1 (racemic),29%,10%,0%,42%,19%,7%,95%,36%,64%,–,–,–,–,–,–,–,–,–,–,–,–

# More lines, main results first:
inhibition [20],inhibition [21],inhibition [22],inhibition [23],inhibition [24],inhibition [25],inhibition [26],inhibition [27],inhibition [28],Compound,IC50 [1],IC50 [2],IC50 [3],IC50 [4],IC50 [5],IC50 [6],IC50 [7],IC50 [8],IC50 [9],IC50 [11],IC50 [12],also measured
28%,8%,12%,28%,15%,11%,47%,13%,73%,c1ccc(CC2CCC3(CCN(c4ncnc5[nH]cnc45)CC3)NC2)cc1 (racemic),–,–,–,–,–,–,–,–,–,–,–,–
20%,3%,8%,15%,21%,8%,98%,60%,66%,c1ccc(CC2CCNC3(CCN(c4ncnc5[nH]cnc45)CC3)C2)cc1 (racemic),–,–,–,–,–,–,–,–,–,–,–,–
